Measurements reported in PMC5774476 (Drug Design, Development and Therapy, 2018).
Like-named read-outs stand apart in the source and are kept apart here.

Columns and labels:
WiDR cells = test: MTT cytotoxicity assay on WiDR colorectal cancer cells; type: cell-based; conditions: for IC50: Homo sapiens, WiDr, 24 h; for SI (selectivity index): ratio of IC50 in Vero versus that in WiDR cells, selective if >3
In short: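 WiDR cells grown in RPMI 1640 with 0.1 mg/mL streptomycin (5% CO2, 37°C); confluent cells seeded 1×10^4/well for 24 h, then exposed 24 h to test compound (1% DMSO solution diluted in medium) at 3.906–500 µg/mL. MTT 4 h, formazan dissolved overnight in 10% SDS/0.01 N HCl, A595. Viability vs untreated and cell-free controls; IC50 by probit, mean of three experiments; SI = Vero IC50/WiDR IC50.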

[1] = IC50 slightly higher than that of chloroquine; cited from earlier work

Row | Structure (SMILES) | IC50 (WiDR cells; read-out: IC50 (µM) WiDR) | IC50 (WiDR cells; read-out: IC50 (µg/mL) WiDR) | cytotoxicity category (CSIR criteria) (WiDR cells; WiDR cell line) | cytotoxic activity (in words) (WiDR cells; WiDR cells, MTT) | SI (selectivity index) (WiDR cells) | SI (selectivity index) (WiDR cells; listed as compound 5) | antimalarial activity [1]
1 | O=c1c2ccc(O)cc2oc2c(O)c(O)ccc12 [Compound 5, 3,4,6-trihydroxyxanthone] | 37.8 ± 10.6 µM | 9.23 ± 2.58 µg/mL | moderate (moderate (6.25 µg/mL < mean IC50 <15 µg/mL)) | exhibited cytotoxic activity | 66.39 | 66.40 | good antimalarial activity
2 | COc1cccc2c1C(=O)c1c(O)c3c(c(O)c1C2=O)C[C@@](O)(C(=O)CO)C[C@@H]3O[C@H]1C[C@H](N)[C@H](O)[C@H](C)O1 [Doxorubicin, doxorubicin, reference compound] | 3.04 ± 0.184 µM | 1.65 ± 0.19 µg/mL | – | – | 49.38 | – | –
